Each structure is given as a SMILES string.

This experiment deals with Murine stromal cell line. The experiment can be described thus: In vitro ability to induce a hematopoietic synergistic factor from a murine stromal cell line at 0.10 ug/mL; Not Detected. The experiment is classed as functional, cell-based. The conditions noted are these: Mus musculus. The gist of the method:
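Murine stromal cell line C6.4 exposed to test compounds at 0.10, 1.0 and 10.0 µg/mL. Stromal supernatants then assayed for induced hematopoietic synergistic factor (HSF) activity in a murine bone marrow CFU-GM colony assay. Reference peptide included in every assay at 1.0 µg/mL as positive control.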

In the case of `O=C(CCNC(=O)[C@H](CO)NC(=O)c1ccc[nH]1)Nc1ccc(NC(=O)CCNC(=O)[C@H](CO)NC(=O)c2ccc[nH]2)cc1`, the HSF release result is “Not detected”.

The values are drawn from ChEMBL document CHEMBL1133421, “Novel peptidomimetic hematoregulatory compounds” (2000).
